Laboratory results as given in ChEMBL document CHEMBL4257441, “Protection effect of intracellular melanin from Lachnum YM156 and Haikunshenxi capsule combination on adenine-induced chronic renal failure in mice” (Medchemcomm, 2017).

Legend:
Mus musculus [1] = assay: Protective effect against adenine-induced chronic renal failure in Kunming mouse assessed as kidney index at 200 mg/kg, ig qd administered for 4 successive weeks with haikunshenxi capsule measured 24 hrs post last dose (reference value: 1.94 +/- 0.03 mg/g); assay type: functional
Outline: (§1)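 Male Kunming mice (20 ± 5 g) were housed on a 12 h light/dark cycle at 18–20 °C. Chronic renal failure was induced by long-term dietary adenine. The melanin was given orally at 100 or 200 mg kg–1, alone or with Haikunshenxi capsule as positive drug, with ten mice per group. Weight growth rate (%) and kidney index (mg g–1) were recorded.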

Mus musculus [2] = assay: Protective effect against adenine-induced chronic renal failure in ig dosed Kunming mouse assessed as reduction in kidney index administered as qd for 4 successive weeks measured 24 hrs post last dose
Mus musculus [3] = assay: Protective effect against adenine-induced chronic renal failure in Kunming mouse assessed as nephridial GSH levels at 100 mg/kg, ig qd administered for 4 successive weeks by colorimetric method (reference value: 3.05 +/- 0.11 mg/g); assay type: functional
Mus musculus [4] = assay: Protective effect against adenine-induced chronic renal failure in Kunming mouse assessed as nephridial GSH-PX levels at 200 mg/kg, ig qd administered for 4 successive weeks by colorimetric method (reference value: 688.45 +/- 12.67 U/L); assay type: functional
Mus musculus [5] = assay: Protective effect against adenine-induced chronic renal failure in ig dosed Kunming mouse assessed as decrease in serum creatinine levels administered as qd for 4 successive weeks by picric acid colorimetric method; assay type: functional, organism-based
Outline: (§2)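 Adenine-fed CRF model in male Kunming mice (20 ± 5 g) housed at 18–20 °C on a 12 h light/dark cycle. Oral dosing at 100 or 200 mg kg–1, with or without Haikunshenxi capsule; ten mice per group. Serum creatinine, BUN, total protein and albumin measured, each group compared with the model group.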

Mus musculus [6] = assay: Protective effect against adenine-induced chronic renal failure in ig dosed Kunming mouse assessed as increase in nephridial GSH-PX levels administered as qd for 4 successive weeks by colorimetric method; assay type: functional, organism-based
Outline: (§3)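 Male Kunming mice (20 ± 5 g) given dietary adenine to induce CRF, then dosed orally at 100 or 200 mg kg–1, with or without Haikunshenxi capsule; n = 10 per group. Kidney homogenate assayed for SOD and CAT (U mg–1 protein), GSH-Px (U L–1), GSH (mg g–1 protein) and MDA (nmol mL–1).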

Mus musculus [7] = assay: Protective effect against adenine-induced chronic renal failure in Kunming mouse assessed as nephridial MDA levels at 100 mg/kg, ig qd administered for 4 successive weeks with haikunshenxi capsule by thiobarbituric acid method (reference value: 5.05 +/- 0.15 nmol/ml); assay type: functional
Mus musculus [8] = assay: Protective effect against adenine-induced chronic renal failure in ig dosed Kunming mouse assessed as decrease in blood urea nitrogen levels in serum administered as qd for 4 successive weeks with haikunshenxi capsule by diacetyl oxime method; assay type: functional, organism-based; outline: as §2
Mus musculus [9] = assay: Protective effect against adenine-induced chronic renal failure in ig dosed Kunming mouse assessed as decrease in nephridial IL-6 levels administered as qd for 4 successive weeks; assay type: functional, organism-based
Outline: (§4)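 CRF model made by chronic dietary adenine in male Kunming mice (20 ± 5 g); oral dosing at 100 or 200 mg kg–1, alone or with Haikunshenxi capsule; ten mice per group. Kidney tissue TNF-α, IL-1β and IL-6 measured as pg per mg protein, and iNOS activity as U mg–1 protein.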

Mus musculus [10] = assay: Protective effect against adenine-induced chronic renal failure in Kunming mouse assessed as nephridial iNOS levels at 100 mg/kg, ig qd administered for 4 successive weeks with haikunshenxi capsule (reference value: 1.98 +/- 0.12 U/mg); assay type: functional
Mus musculus [11] = assay: Protective effect against adenine-induced chronic renal failure in Kunming mouse assessed as nephridial iNOS levels at 100 mg/kg, ig qd administered for 4 successive weeks (reference value: 1.98 +/- 0.12 U/mg); assay type: functional
Mus musculus [12] = assay: Protective effect against adenine-induced chronic renal failure in Kunming mouse assessed as weight growth rate at 200 mg/kg, ig qd administered for 4 successive weeks measured 24 hrs post last dose (reference value: 32.42 +/- 1.43%); assay type: functional
Outline: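 Male Kunming mice (20 ± 5 g) kept on a 12 h light/dark cycle at 18–20 °C on a standard diet. CRF induced by chronic dietary adenine. Test material given orally at 100 or 200 mg kg–1, alone or with Haikunshenxi capsule, alongside normal, model and capsule-only groups; ten mice per group. Weight growth rate recorded in %, kidney index in mg g–1.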

Mus musculus [13] = assay: Protective effect against adenine-induced chronic renal failure in Kunming mouse assessed as nephridial IL-6 levels at 100 mg/kg, ig qd administered for 4 successive weeks with haikunshenxi capsule (reference value: 20.85 +/- 0.11 pg/ml); assay type: functional
Mus musculus [14] = assay: Protective effect against adenine-induced chronic renal failure in Kunming mouse assessed as nephridial SOD levels at 100 mg/kg, ig qd administered for 4 successive weeks by hydroxylamine method (reference value: 30.45 +/- 1.12 U/mg); assay type: functional
Mus musculus [15] = assay: Protective effect against adenine-induced chronic renal failure in ig dosed Kunming mouse assessed as decrease in nephridial TNF-alpha levels administered as qd for 4 successive weeks; assay type: functional, organism-based; outline: as §4
Mus musculus [16] = assay: Protective effect against adenine-induced chronic renal failure in Kunming mouse assessed as nephridial SOD levels at 200 mg/kg, ig qd administered for 4 successive weeks with haikunshenxi capsule by hydroxylamine method (reference value: 30.45 +/- 1.12 U/mg); assay type: functional
Mus musculus [17] = assay: Protective effect against adenine-induced chronic renal failure in Kunming mouse assessed as nephridial CAT levels at 100 mg/kg, ig qd administered for 4 successive weeks with haikunshenxi capsule by visible spectrometry method (reference value: 44.13 +/- 1.25 U/mg); assay type: functional
Mus musculus [18] = assay: Protective effect against adenine-induced chronic renal failure in Kunming mouse assessed as kidney index at 200 mg/kg, ig qd administered for 4 successive weeks measured 24 hrs post last dose (reference value: 1.94 +/- 0.03 mg/g); assay type: functional; outline: as §1
Mus musculus [19] = assay: Protective effect against adenine-induced chronic renal failure in ig dosed Kunming mouse assessed as increase in nephridial GSH levels administered as qd for 4 successive weeks by colorimetric method; assay type: functional, organism-based; outline: as §3
Mus musculus [20] = assay: Protective effect against adenine-induced chronic renal failure in ig dosed Kunming mouse assessed as increase in nephridial SOD levels administered as qd for 4 successive weeks by hydroxylamine method; assay type: functional, organism-based; outline: as §3
Mus musculus [21] = assay: Protective effect against adenine-induced chronic renal failure in Kunming mouse assessed as nephridial IL-1beta levels at 200 mg/kg, ig qd administered for 4 successive weeks (reference value: 18.34 +/- 0.25 pg/ml); assay type: functional
Mus musculus [22] = assay: Protective effect against adenine-induced chronic renal failure in ig dosed Kunming mouse assessed as increase in nephridial CAT levels administered as qd for 4 successive weeks by visible spectrometry method; assay type: functional, organism-based; outline: as §3
Mus musculus [23] = assay: Protective effect against adenine-induced chronic renal failure in ig dosed Kunming mouse assessed as increase in albumin levels in serum administered as qd for 4 successive weeks by bromocresol green colorimetric method; assay type: functional, organism-based; outline: as §2
Mus musculus [24] = assay: Protective effect against adenine-induced chronic renal failure in ig dosed Kunming mouse assessed as decrease in blood urea nitrogen levels in serum administered as qd for 4 successive weeks by diacetyl oxime method; assay type: functional, organism-based; outline: as §2

## Cc1c(=O)c(=O)c2c3c[nH]c4c(C)c(=O)c(=O)c(c5c[nH]c1c52)c43
Mus musculus [1]
  Activity: 1.13 mg/g
Mus musculus [2]
  Activity: Dose-dependent effect
Mus musculus [3]
  Activity: 4.19 mg/g
Mus musculus [4]
  Activity: 790.43 U/L
Mus musculus [5]
  Activity: Dose-dependent effect
Mus musculus [6]
  Activity: Dose-dependent effect
Mus musculus [7]
  Activity: 3.05 nmol/mL
Mus musculus [8]
  Activity: Dose-dependent effect
Mus musculus [9]
  Activity: Dose-dependent effect
Mus musculus [10]
  Activity: 0.79 U/mg
Mus musculus [11]
  Activity: 1.79 U/mg
Mus musculus [12]
  Activity: 52.68%
Mus musculus [13]
  Activity: 12.07 pg/mL
Mus musculus [14]
  Activity: 32.32 U/mg
Mus musculus [15]
  Activity: Dose-dependent effect
Mus musculus [16]
  Activity: 48.58 U/mg
Mus musculus [17]
  Activity: 74.25 U/mg
Mus musculus [18]
  Activity: 1.35 mg/g
Mus musculus [19]
  Activity: Dose-dependent effect
Mus musculus [20]
  Activity: Dose-dependent effect
Mus musculus [21]
  Activity: 16.03 pg/mL
Mus musculus [22]
  Activity: Dose-dependent effect
Mus musculus [23]
  Activity: Dose-dependent effect
Mus musculus [24]
  Activity: Dose-dependent effect
